The values that follow come from ChEMBL document CHEMBL1125890, “Synthesis, calcium-channel-blocking activity, and antihypertensive activity of 4-(diarylmethyl)-1-[3-(aryloxy)propyl]piperidines and structurally related compounds” (J Med Chem, 1991).

Test [1] concerns Rattus norvegicus. Briefly: Antihypertensive activity expressed as change in mean arterial blood pressure (MABP) in spontaneously hypertensive rats (SHR),at 0.5-2h after 30 mg/kg oral administration. Type of test: functional, Artery. An outline of the steps:
(§1)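 Adult male SHR, catheter implanted in carotid artery or abdominal aorta under anesthesia at least 24 h before dosing. Baseline pressure recorded 1-1.5 h. Compound given orally at 30 mg/kg as solution or suspension in 0.5% Tween 80/distilled H2O (v/v) or other vehicle. MABP read at 0.5, 1, 1.5, 2, 3, 4, 5 and 6 h. Average percent change from predose calculated per period. Paired one-tailed t test, p < 0.05. n = 3-6 rats unless noted.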

The subject of test [2] is Rattus norvegicus. Briefly: Antihypertensive activity expressed as change in mean arterial blood pressure (MABP) in spontaneously hypertensive rats (SHR), at 3-6h after 30 mg/kg oral administration. Type of test: functional, Artery. An outline of the steps: as §1
The species entered for test [3] is Oryctolagus cuniculus. Briefly: Calcium channel-blocking activity by determined by ability to antagonize calcium-induced contractions of isolated rabbit aortic strips. The test is classed as functional. As to conditions: Aorta, read-out: pA2 (converted). In outline:
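Rabbit aortic strips were bathed in turn in CaCl2-containing buffer, CaCl2-free buffer, then depolarizing (KCl) CaCl2-free buffer. Cumulative CaCl2 addition induced contractions, recorded with force-displacement transducers. Responses were compared without and with 1–100 nM test compound. pA2 was calculated by the Van Rossum method from at least three tissues.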

For the molecule `Fc1ccc(C(c2ccc(F)cc2)C2CCN(CCCOc3ccccc3)CC2)cc1`, the Change was -1% in test [1] and -2% in test [2]. Moreover, in test [3], the Kb is 1.58 nM.

In the case of `Fc1ccc(C(c2ccc(F)cc2)C2CCN(CCCOc3ccc4ccccc4c3)CC2)cc1`, the Change in test [1] is -7%; in test [2], -4%. The Kb in test [3] was 7.94 nM.

As to `COc1cc(C(C)=O)ccc1OCCCN1CCC(C(C#N)(c2ccc(F)cc2)c2ccc(F)cc2)CC1`, the figures for the Change in test [1] and in test [2] were -17% and -26%, respectively. In test [3], the Kb was 2 nM.

As for `NC(=O)c1ccc(OCCCN2CCC(C(c3ccc(F)cc3)c3ccc(F)cc3)CC2)cc1`, the figures for the Change in test [1] and in test [2] were -3% and -8%, respectively. In addition, the Kb in test [3] was 31.6 nM.

For the molecule `O=S(=O)(CCCN1CCC(C(c2ccc(F)cc2)c2ccc(F)cc2)CC1)c1ccccc1`, the Change in test [1] was 2%; in test [2], 3%. For the same molecule, the Kb in test [3] was 20 nM.

In the case of `COc1cc(C(C)=O)ccc1OCCCN1CCC(C(c2ccc(F)cc2)c2ccc(F)c(F)c2)CC1` (stereo not drawn), the Change was -27% in test [1] and -30% in test [2]. Also, the Kb in test [3] is 1.26 nM.

For `COc1cc(C(C)=O)ccc1OCCCN1CCC(C(c2ccc(C)cc2)c2ccc(C)cc2)CC1`, the Change in test [1] is 3%; in test [2] it was -2%. The Kb in test [3] was 15.8 nM.

As for `Fc1ccc(C(c2ccc(F)cc2)C2CCN(CCCOc3cccc4ccccc34)CC2)cc1`, the Change in test [1] is reported as -6%; in test [2] it was -7%. The Kb in test [3] was 5.01 nM.

Take `COc1cc(C(C)=O)ccc1OCCCN1CCC(C(c2ccc(F)cc2F)c2ccc(F)cc2F)CC1`: the Change in test [1] is reported as -12%; in test [2], -16%. In test [3], the Kb is 15.8 nM.

Take `Fc1ccc(C(c2ccc(F)cc2)C2CCN(CCCOc3ccc(Cl)cc3)CC2)cc1`: the Change in test [1] was -15%; in test [2], -25%. Further, the Kb in test [3] is 2 nM.

In the case of `COc1cc(C(C)=O)ccc1OCCCN1CCC(C(c2ccccc2)c2ccc(F)cc2)CC1` (stereo not drawn), the values for the Change in test [1] and in test [2] were -8% and -12%, respectively. Also, in test [3], the Kb is 6.31 nM.

Turning to `COC(=O)c1ccc(OCCCN2CCC(C(c3ccc(F)cc3)c3ccc(F)cc3)CC2)c(OC)c1`, the Change in test [1] is -4%; in test [2], -2%. Also, in test [3], the Kb is 1.26 nM.

As for `COc1ccccc1OCCCN1CCC(C(c2ccc(F)cc2)c2ccc(F)cc2)CC1`, the Change in test [1] is -4%; in test [2], -1%. Also, the Kb in test [3] is 2.51 nM.

On to `COc1cc(C(=O)O)ccc1OCCCN1CCC(C(c2ccc(F)cc2)c2ccc(F)cc2)CC1`, for which the Change is recorded as 9% in test [1] and 0% in test [2]. For the same molecule, the Kb in test [3] is 79.4 nM.

As for `COc1cc(C(C)=O)ccc1OCCCN1CCC(C(c2ccc(F)c(F)c2)c2ccc(F)c(F)c2)CC1`, the Change in test [1] was -28%; in test [2] it was -35%. Further, in test [3], the Kb is 2.51 nM.

Regarding `COc1cc(OCCCN2CCC(C(c3ccc(F)cc3)c3ccc(F)cc3)CC2)ccc1C(C)=O`, the values for the Change in test [1] and in test [2] were -5% and -11%, respectively. Besides, the Kb in test [3] was 3.16 nM.

As to `Fc1ccc(C(c2ccc(F)cc2)C2CCN(CCOc3cccc4ccccc34)CC2)cc1`, the Change in test [1] is listed as -19%; in test [2], -27%. Also, the Kb in test [3] was 12.6 nM.

In the case of `CC(=O)c1ccc(OCCCN2CCC(C(c3ccc(F)cc3)c3ccc(F)cc3)CC2)cc1`, the Change was -1% in test [1] and 0% in test [2]. The Kb in test [3] was 2.51 nM.

As to `COc1cc(C#N)ccc1OCCCN1CCC(C(c2ccc(F)cc2)c2ccc(F)cc2)CC1`, the results for the Change in test [1] and in test [2] were -3% and -9%, respectively. For the same molecule, in test [3], the Kb was 2 nM.

For the molecule `COc1cc(C(C)=O)ccc1OCCCN1CCC(CC(C#N)(c2ccc(F)cc2)c2ccc(F)cc2)C1` (stereo not drawn), the Change is reported as 3% in test [1] and -7% in test [2]. Also, the Kb in test [3] is 10 nM.

For the molecule `COc1cc(C(C)=O)ccc1OCCCN1CCC(C(c2ccc(F)cc2)c2ccccn2)CC1` (stereo not drawn), the Change in test [1] was -3%; in test [2], 3%. Further, in test [3], the Kb is 158 nM.

Regarding `COc1cc(C(C)=O)ccc1OCCCN1CCC(C(C(N)=O)(c2ccc(F)cc2)c2ccc(F)cc2)CC1`, the Change came out at 3% in test [1] and 5% in test [2]. In addition, the Kb in test [3] was 25.1 nM.

Turning to `COc1cc(C(C)=O)ccc1OCCCN1CCC(C(c2ccc(Cl)cc2)c2ccc(Cl)cc2)CC1`, the values for the Change in test [1] and in test [2] were -3% and -9%, respectively. Also, the Kb in test [3] is 2.51 nM.

Regarding `COc1cc(C(C)=O)ccc1OCCN1CCC(C(c2ccc(F)cc2)c2ccc(F)cc2)CC1`, the Change in test [1] is given as -4%; in test [2], 0%. Also, in test [3], the Kb was 6.31 nM.

In the case of `COc1cc(C(C)=O)ccc1OCCCN1CCC(C(N)(c2ccc(F)cc2)c2ccc(F)cc2)CC1`, the Change in test [1] is 1%; in test [2] it was -10%. The Kb in test [3] was 31.6 nM.

On to `COc1cc(C(C)=O)ccc1OCCCN1CCC(Cc2ccc(F)cc2)CC1`, for which the values for the Change in test [1] and in test [2] were -7% and -4%, respectively. In addition, in test [3], the Kb is 20 nM.

Consider `COc1ccc(OCCCN2CCC(C(c3ccc(F)cc3)c3ccc(F)cc3)CC2)cc1`, for which the Change in test [1] was -2%; in test [2], -3%. Moreover, in test [3], the Kb is 2.51 nM.

As for `COc1cc(C(C)=O)ccc1OCCCN1CCC(C(O)(c2ccc(F)c(F)c2)c2ccc(F)c(F)c2)CC1`, the Change in test [1] is -5%; in test [2], -24%. For the same molecule, the Kb in test [3] was 2.51 nM.

Regarding `COc1cc(C(C)=O)ccc1OCCCN1CCC(C(O)(c2ccc(F)cc2)c2ccc(F)cc2)CC1`, the figures for the Change in test [1] and in test [2] were -5% and -9%, respectively. Further, in test [3], the Kb was 10 nM.

In the case of `COc1cc(C(C)=O)ccc1OCCCN1CCC(C(c2ccccc2)c2ccccc2)CC1`, the Change was -20% in test [1] and -12% in test [2]. Also, in test [3], the Kb is 6.31 nM.

`Fc1ccc(C(c2ccc(F)cc2)C2CCN(CCOc3ccc4ccccc4c3)CC2)cc1`: the values for the Change in test [1] and in test [2] were -16% and -30%, respectively. Further, in test [3], the Kb is 3.98 nM.

For the molecule `COc1cc(C(C)=O)ccc1OCCCCN1CCC(C(c2ccc(F)cc2)c2ccc(F)cc2)CC1`, the Change in test [1] is listed as -16%; in test [2], -21%. In addition, in test [3], the Kb was 2.51 nM.

`COc1cc(C(C)=O)ccc1OCCCN1CCCC(C(C#N)(c2ccc(F)cc2)c2ccc(F)cc2)C1` (stereo not drawn): the figures for the Change in test [1] and in test [2] were 5% and 9%, respectively. For the same molecule, in test [3], the Kb is 7.94 nM.

For the molecule `COc1cc(C(C)=O)ccc1OCCCN1CCC(C(c2ccc(F)cc2)c2ccc(F)cc2)CC1`, the Change in test [1] is -15%; in test [2], -22%. For the same molecule, the Kb in test [3] is 1.58 nM.

Take `Fc1ccc(C(c2ccc(F)cc2)C2CCN(CCCOc3ccc(Br)cc3)CC2)cc1`: the Change in test [1] is recorded as -3%; in test [2] it was -17%. Moreover, the Kb in test [3] was 1.58 nM.

On to `N#Cc1ccc(OCCCN2CCC(C(c3ccc(F)cc3)c3ccc(F)cc3)CC2)cc1`, for which the Change in test [1] is reported as 8%; in test [2] it was -11%. Moreover, in test [3], the Kb was 5.01 nM.

For `COc1cc(C(C)=O)ccc1OCCCCCCN1CCC(C(c2ccc(F)cc2)c2ccc(F)cc2)CC1`, the Change in test [1] is -10%; in test [2], -22%. The Kb in test [3] is 6.31 nM.

On to `Fc1ccc(C(c2ccc(F)cc2)C2CCN(CCCCc3ccccc3)CC2)cc1`, for which the Change in test [1] is listed as -5%; in test [2], -9%. Further, the Kb in test [3] was 2.51 nM.

On to `Nc1ccc(OCCCN2CCC(C(c3ccc(F)cc3)c3ccc(F)cc3)CC2)cc1`, for which the Change in test [1] is reported as -5%; in test [2], -8%. Also, the Kb in test [3] was 31.6 nM.

As for `COc1cc(C(C)=O)ccc1OCCCN1CCC(C(c2cccc(F)c2)c2cccc(F)c2)CC1`, the values for the Change in test [1] and in test [2] were -11% and -9%, respectively. Also, the Kb in test [3] was 3.16 nM.

Regarding `COc1cc(C(C)O)ccc1OCCCN1CCC(C(c2ccc(F)cc2)c2ccc(F)cc2)CC1` (stereo not drawn), the Change was -14% in test [1] and -9% in test [2]. Moreover, the Kb in test [3] was 10 nM.

Consider `COc1ccc(C(c2ccc(OC)cc2)C2CCN(CCCOc3ccc(C(C)=O)cc3OC)CC2)cc1`, for which the Change in test [1] is reported as 2%; in test [2], 1%. The Kb in test [3] is 10 nM.

`CCc1ccc(OCCCN2CCC(C(c3ccc(F)cc3)c3ccc(F)cc3)CC2)c(OC)c1`: the Change is -9% in test [1] and -7% in test [2]. Besides, the Kb in test [3] is 2.51 nM.

As for `CC(C)(C)c1ccc(OCCCN2CCC(C(c3ccc(F)cc3)c3ccc(F)cc3)CC2)cc1`, the Change in test [1] is -15%; in test [2] it was -10%. Besides, the Kb in test [3] was 1 nM.

As for `COc1cc(C(C)=O)ccc1OCCCN1CCC(=C(c2ccc(F)cc2)c2ccc(F)cc2)CC1`, the Change in test [1] is given as -9%; in test [2] it was -12%. Moreover, the Kb in test [3] was 3.98 nM.

For `CN(CCCN1CCC(C(c2ccc(F)cc2)c2ccc(F)cc2)CC1)c1ccccc1`, the Change in test [1] is -3%; in test [2], -6%. Further, the Kb in test [3] was 2 nM.
